The full list was thinned out, with hits kept by preference.
bCat KO growth: beta-catenin-lacking colon tumor cell growth suppression; HCT116 beta-catenin knockout viability, CellTiter-Glo, 60 h; stronger effect = lower value; viability, % at 10 µM; 140,000 compounds, 1.5% hits; AID 818;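 active means viability at or under a set limit, the compound median less 4 SD, cut at about 6% in these data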;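 further: 0% = Hyamine 1622 control at 20 µM and 100% = untreated cell control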
HUVEC inhibit: human endothelial cell proliferation inhibition; 86,000 compounds, 1.1% hits; HUVEC proliferation, CellTiter-Glo luminescence, 72 h; stronger effect = lower value; AID 648; viability, % at 10 µM (by protocol);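 active means viability at or below 30%; inactive means viability above 30%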;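 further: 100% = median luminescence of DMSO-only cell control wells on each plate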
PTEN del growth: PTEN-deleted cell growth suppression. HCT116 PTEN-null viability, CellTiter-Glo, 60 h; stronger effect = lower value. viability, % at 10 µM. 140,000 compounds, 1.2% hits;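 active means viability at or below a set limit, 4 SD under the median of all tested compounds, cut at about 3.7% in these data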;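 further: PTEN knockout HCT116 line with beta catenin targeted HCT116 as companion control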
Fibroblast inh: blocks proliferation of human lung fibroblasts; LL 47 human lung fibroblast viability, ATP luminescence; stronger effect = lower value; viability, % at 10 µM; 85,000 compounds, 1.1% hits; AID 719;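 active means viability at or below 50% in the single dose screen; inactive means viability above 50%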;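 further: compound exposure lasted 72 h before the ATP readout; 100% = median luminescence of untreated cell-only wells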
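Times – overnight cell rest, 72 h compound treatment at 37 °C · Test system – human lung fibroblast line LL 47, low passage · Amount – 1,150 cells in each well · Controls – cell-only wells, no compound · Doses – 0.1% DMSO in all compound wells · Measured by – CellTiter-Glo luminescence · Buffer or medium – IMEM plus 15% FBS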
H69AR growth 86K: growth inhibitors of human H69AR lung tumor cells; viability, % at 10 µM; 85,000 compounds, 6% hits; H69AR lung tumor viability, ATP luminescence, 72 h; stronger effect = lower value;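 active means viability at or below 40%; inactive means viability above 40%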;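 further: multidrug resistant small cell line overexpressing MRP-1 efflux transporter; 100% = mean luminescence of untreated control wells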
Starred values were filed as active, the others as inactive; nt = no result given.

SMILES	bCat KO growth	HUVEC inhibit	PTEN del growth	Fibroblast inh	H69AR growth 86K
COc1ccc(OC)c(/C=N/NC(=O)CNC(=O)c2ccc(S(=O)(=O)N3CCOCC3)cc2)c1	92.8	nt	101.6	nt	nt
Nc1ccc2nc(-c3cc(Cl)c(N)c(Cl)c3)[nH]c2c1	35.6	64.7	35.5	81.3	34.9*
COc1cc(-c2nn3c(-c4ccccc4)nnc3s2)cc(OC)c1OC	4.9*	80.2	7.8	101.8	40.1
CSCCOC(=O)C1=C(C)Nc2ccc(C)cc2S1	94.0	80.9	99.1	90.2	28.1*
O=c1c2ccccc2nc(SCc2nc3ccccc3s2)n1Cc1ccco1	70.8	41.8	68.7	59.5	32.7*
CCn1cc(C(=O)OCC(=O)Nc2ccc(S(=O)(=O)N3CCCC3)cc2)c(=O)c2ccc(C)nc21	97.6	90.6	101.3	87.9	25.8*
CN(C)CCCN(C(=O)c1ccc2c(c1)CCCC2)c1nc2ccc(Cl)cc2s1	3.6*	nt	2.7*	nt	nt
CCCn1nc(C(=O)N2CC(=O)Nc3ccccc32)c2ccccc2c1=O	30.6	55.2	26.7	62.5	25.2*
Cc1cc(/C=N/n2cnnc2)c(C)n1-c1ccc(OCc2ccc(Cl)cc2Cl)cc1	3.7*	2.6*	4.0	73.4	5.8*
Cc1ccc(-n2ncc(C(=O)N3CCc4ccccc4C3)c2NC(=O)c2ccco2)cc1C	85.2	87.4	92.9	103.3	25.6*
C=CCOc1ccccc1/C=c1\sc2nc(=O)c(C)nn2c1=O	78.1	90.1	74.0	97.5	32.9*
COC(=O)Nc1nc2ccc(C(=O)c3ccccc3)cc2[nH]1	nt	36.9	nt	50.0	32.9*
CCOc1cc(CNC2CCCC2)cc(Cl)c1OCc1ccccc1	1.6*	nt	1.8*	nt	nt
CCN1CCN(c2ncc3c(n2)CC(c2ccc(OC)c(OC)c2)CC3=O)CC1 (stereo unspecified)	55.3	81.5	47.0	73.9	19.0*
CCCCCCn1c(COc2ccccc2F)nnc1SCC(=O)N1c2ccccc2NC(=O)C1(C)C	1.2*	67.2	1.1*	83.5	0.8*
CCOC(=O)COc1cccc2c(=O)n(CC(=O)NCc3ccc4c(c3)OCO4)ccc12	19.8	55.9	19.3	63.0	26.3*
C=C1C(O)C[C@H]2C(=C)CCC3[C@H](OC(=O)[C@]3(O)CO)[C@@H]12 (stereo partly specified)	0.7*	nt	0.5*	nt	nt
CCN1C(=O)/C(=C2/C=Cc3ccccc3N2C)OC1=S	10.1	88.3	15.4	90.5	27.9*
O=C1CCc2cc(S(=O)(=O)N3CCC(C(=O)NC4CCCCCCC4)CC3)ccc2N1	88.6	87.7	98.0	94.2	89.2
Cc1cccc(NC(=S)NCC(c2cccnc2)N(C)C)c1C (stereo unspecified)	87.9	nt	101.5	nt	nt
C=CCNC(=O)CCCOc1ccc(C)cc1	88.2	94.1	93.3	100.6	106.4
CC(C)OCCCNC(=O)C1CCC(CNS(=O)(=O)c2ccccc2)CC1 (stereo unspecified)	84.3	nt	85.8	nt	nt
Cc1ccc2cc(CN(CC3CCCO3)S(=O)(=O)c3c(C)ccc4nsnc34)c(=O)[nH]c2c1 (stereo unspecified)	82.8	107.1	101.8	89.2	82.3
COc1ccc(NC(=O)CN2CCN(CC(=O)Nc3ccc4c(c3)OCO4)CC2)cc1	100.4	95.8	105.1	92.0	95.8
Clc1cccc(/C(Cc2nc3ccccc3[nH]2)=N\Nc2ccccc2)c1	71.9	nt	66.5	nt	nt
SMILES	bCat KO growth	HUVEC inhibit	PTEN del growth	Fibroblast inh	H69AR growth 86K
COC(=O)c1ccc(COC(=O)CCC(=O)c2cccs2)cc1	84.8	nt	92.1	nt	nt
O=C(N1CCOCC1)N1CCCN(C(=O)N2CCOCC2)CC1	103.7	91.8	102.6	100.2	36.1*
Cc1cc(C)cc(NC(=O)CSc2nc(N)c(NC(=O)c3cccs3)c(=O)[nH]2)c1	96.5	nt	97.6	nt	nt
O=C(CC(=O)c1cc(Cl)ccc1O)c1ccccc1	16.3	35.1	22.4	40.2*	11.2*
O=C(N/N=C/c1cccn1-c1cccc(C(=O)O)c1)Nc1ccccc1	93.5	nt	98.4	nt	nt
COc1ccc(/C=C/C(=O)Nc2ccc(OC)nc2)cc1	70.0	nt	76.7	nt	nt
O=C1/C(=C/c2ccc(N3CCOCC3)o2)SC(=Nc2ccccc2)N1CCc1c[nH]c2ccccc12	1.4*	nt	1.4*	nt	nt
CC(C)c1cc(N2CCC(=O)NC2=O)cc(C(=O)O)c1O	93.9	nt	96.3	nt	nt
CCn1c(SCC(=O)Nc2ccccc2OC)nc2ccccc2c1=O	78.6	89.7	78.6	109.9	86.1
Clc1ccc2c(N/N=C/c3cccc(Br)c3)ccnc2c1	2.2*	nt	1.7*	nt	nt
O=C(Nc1nc(-c2ccccn2)cs1)c1ccc(Cl)s1	7.7	28.3*	15.7	28.3*	2.9*
